# Source: PubChem BioAssay (Broad Institute)
# Only some compounds are listed: those with a hit (about 3.1% of all), similar ones and a draw of the others.
# miR-122 sensor – blocks miR-122 activity in Huh7 sensor cells; 340,000 compounds, 0.3% hits; AID 602342; Huh7 miR-122 Renilla luciferase sensor, 48 h; neutral wells = 0, positive control = 100; activation (reporter increase), % at 12.5 µM;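 active means mean replicate activation score at least 90 and every replicate individually at or above 90; inconclusive means only one of the two criteria met; inactive means neither criterion met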;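 further: higher luciferase means less miR-122 activity so hits act as miR-122 inhibitors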
# Cneo AK release – Cryptococcus neoformans lysis via adenylate kinase release | C. neoformans lysis, adenylate kinase release luminescence, 4 h; normalised: neutral wells 0, clomiphene wells 100 | lysis activity, % at 15 µM | 360,000 compounds, 0.2% hits | AID 651654;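 active means mean lysis activity across replicates of at least 80%, whatever share of replicates individually reach that level; inactive means mean lysis activity below 80%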
#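 Material: C. neoformans cells; Schedule: 4 h static compound exposure, 37 °C, read 1 h post-reagent; Measured by: adenylate kinase release luminescence; Read-out: signal increase indicating cell lysis; Controls: Clomiphene as positive lysis control.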
# E-sel inducer – induces E-selectin expression in human endothelial cells. AID 686992. HUVEC E-selectin immunofluorescence imaging; normalized: neutral wells 0, TNF-alpha wells 100. P16581. 260,000 compounds, 0.37% hits. activation, % at 7.58 µM;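 active means mean E-selectin-positive cell signal at least 10% of the positive control, reached in at least 60% of replicates, without over 20% cell loss; inconclusive means no rule given, readout overlaps actives, possibly toxicity-flagged; inactive means the rest, including those meeting only one limit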
# Target sequence (P16581 whole entry, looked up): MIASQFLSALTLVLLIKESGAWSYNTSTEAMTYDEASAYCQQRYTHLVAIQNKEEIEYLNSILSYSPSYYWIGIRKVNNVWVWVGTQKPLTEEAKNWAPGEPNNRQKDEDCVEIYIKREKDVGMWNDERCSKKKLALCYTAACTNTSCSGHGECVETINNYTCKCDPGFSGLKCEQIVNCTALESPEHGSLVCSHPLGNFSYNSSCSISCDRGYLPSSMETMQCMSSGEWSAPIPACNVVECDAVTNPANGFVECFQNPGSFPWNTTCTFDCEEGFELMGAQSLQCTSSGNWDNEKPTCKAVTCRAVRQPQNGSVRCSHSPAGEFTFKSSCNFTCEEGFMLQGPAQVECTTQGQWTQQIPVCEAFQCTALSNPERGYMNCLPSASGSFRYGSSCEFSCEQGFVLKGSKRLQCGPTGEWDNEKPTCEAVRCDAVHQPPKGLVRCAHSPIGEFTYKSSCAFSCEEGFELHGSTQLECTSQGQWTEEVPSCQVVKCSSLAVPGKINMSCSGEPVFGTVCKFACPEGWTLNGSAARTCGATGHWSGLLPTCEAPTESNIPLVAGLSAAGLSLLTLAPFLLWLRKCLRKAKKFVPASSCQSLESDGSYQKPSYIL
#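 assay system = HUVEC, human umbilical vein endothelial cells | input = 3,000 HUVEC seeded per well | medium = EGM-2 growth medium on 0.1% gelatin-coated wells | dosing = one compound dose added by pin transfer | signal = immunofluorescence imaging | read-out basis = % PE-positive cells | control set = TNF-alpha, DMSO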
# DENV2 CPE – DENV2-induced cell death inhibition | DENV2-infected cells, cytopathic effect rescue, plate reader | CPE inhibition, % at 9.99 µM | 350,000 compounds, 1.7% hits; in the data active means CPE inhibition above about 20%, passing the limit was not always enough; inconclusive means no clear call, values can overlap the other calls; tested in BHK-21 cells;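 further: 0% = median of neutral control wells and 100% = median of positive control wells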
# Ecoli rRNA inh – selective bacterial rRNA inhibition in E. coli; E. coli WT GFP vs humanized-ribosome RFP mutants, fluorescence, 24 h; stronger effect = lower value; DMSO median 0, no signal -100; GFP signal change (wild-type ribosome), % (concentration not given with the values); 350,000 compounds, 1.6% hits; AID 720706;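 active means significant combined selectivity score with lowered wild-type GFP, culture density cut under 30%, mutant RFP and density less affected; inactive means any of these conditions unmet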
# AID977621 – growth inhibition of wild-type GFP E. coli, dose response, H69 mutant RFP, cherry-pick. AID 977621. activity change, negative = inhibition at 50 µM. E. coli wild-type GFP strain growth, fluorescence, 24 h. 1,900 tested, under 10 active. shares compounds with Ecoli rRNA inh;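 active means Wild-type ribosome reporter drop at least double the humanized mutant ribosome reporter drop, growth loss under a set limit; inconclusive means no clear call, values can overlap the other calls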;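 further: wild-type GFP and H69 mutant RFP strains grown together 50/50 in each well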
# AID977628 – growth of wild-type and h24-humanized E. coli strains – h24 mutant RFP vs wild-type GFP, cherry-pick, dose response | E. coli WT GFP strain growth, fluorescence, 24 h | 1,900 tested, under 10 active | activity change, negative = inhibition at 50 µM | AID 977628 | shares compounds with Ecoli rRNA inh;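 active means compound lowering the normal-ribosome reporter at least twice as much as the humanized-ribosome reporter, growth loss under a set limit; inconclusive means no clear call, values can overlap the other calls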;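 further: wild-type GFP and h24 humanized RFP strains co-cultured 1 to 1 per well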
# Active calls of the source: *; ? = inconclusive; · = not tested or not shown; [ ] = dose if it differs, or a comment.
SMILES,miR-122 sensor,Cneo AK release,E-sel inducer,DENV2 CPE,Ecoli rRNA inh,AID977621,AID977628
O=C1[C@@H]2Cc3c([nH]c4ccccc34)C(c3ccccc3)N2C(=O)CN1C1CC1 (stereo partly drawn),-0.8,-1.5,·,-1.1,-1.1,·,·
Cc1nn(CC(=O)OCCOc2ccc(Br)cc2)c(C)c1[N+](=O)[O-],·,·,0.0,?,-24.6*,-12.3,?
Nc1cc(N)nc(SCc2ccccc2Cl)n1,1.2,1.0,0.0,?,-7.4,·,·
CCN(CC)C(=O)c1ccc(COc2ccccc2Cl)o1,·,·,-0.1,6.7,-20.3*,1.51,-6.92
COC(=O)C1=C(C)N(Cc2cccc(C(F)(F)F)c2)C(=NCC2CC2)NC1c1cccc(C(F)(F)F)c1 (stereo not drawn),·,·,-0.1,-11.5,-48.0,·,·
COc1ccc(NC(=O)Nc2ccc3c(c2)C(=O)N([C@H](C)CO)C[C@H](C)[C@H](CN(C)Cc2ccc(C(F)(F)F)cc2)OCCCC[C@H](C)O3)cc1,-8.0[16.7 µM],1.9,0.0,-3.8,-0.4,·,·
C=CCN(CC(O)c1cccc([N+](=O)[O-])c1)C(C)CCc1ccccc1 (stereo not drawn),·,·,-0.3,·,-20.6*,?,·
COc1ccc(C#Cc2ccc3c(c2)[C@@H]2[C@@H](CCN2Cc2nccs2)[C@@H](CO)N3)cc1,-11.0[16.7 µM],3.8,0.2,·,-21.9*,·,?
COc1cccc(CNC(=O)CCC2CCCN(C(=O)c3ccoc3)C2)c1 (stereo not drawn),-0.1,-0.4,-0.9,4.7,7.3,·,·
Cc1cc(C)cc(NC(=O)c2cccc(NC(=O)c3ccco3)c2)c1,-0.4,-2.1,-0.1,13.6,-24.1*,-24.5,·
CCC(=O)N1C[C@@H](C)[C@H](OC)CN(C)C(=O)c2ccc(NC(=O)C3CC3)cc2OC[C@H]1C,·,6.6,-0.1,-1.8,2.9,·,·
COc1cc(/C=N/NC(=O)CCC(=O)NC2CCCCC2)ccc1C,·,·,·,3.4,16.6,·,·
CCCC[n+]1ccn(-c2nc3ccccc3nc2[N-]S(=O)(=O)c2cccs2)c1,·,-2.4,1.7,0.3,-25.8*,·,-8.38
COc1ccc2c3c(n(C)c2c1)[C@@H](CO)N(Cc1cccc(Cl)c1)CC31CN(C(=O)C2CC2)C1,·,·,-0.4,13.3,-4.8,·,·
CN1C[C@@H]2[C@@H]3C(=O)N(Cc4ccccc4)C(=O)[C@@H]3[C@](C)(C1=O)N2C(=O)c1ccc(C(C)(C)C)cc1,-3.8,4.7,0.0,53.8*,-12.2,·,·
Cc1nn(CC(=O)c2ccc(Br)s2)c(C)c1[N+](=O)[O-],0.7,2.5,·,1.1,-21.0*,5.2,-4.5
O=C1CCC(C(=O)OCC(=O)Nc2ccccc2Br)=NN1,-0.1,0.7,-0.1,?,10.6,·,·
Cc1noc(C)c1NC(=O)Nc1ccc2c(c1)C(=O)N([C@H](C)CO)C[C@H](C)[C@H](CN(C)C(=O)Nc1ccc3c(c1)OCO3)OCCCC[C@@H](C)O2,3.5[16.7 µM],-2.5,-0.4,2.6,4.7,-7.1,?
CNC(=O)C[C@H]1CC[C@H]2[C@@H](COc3ccc(NC(=O)C(C)C)cc3C(=O)N2C)O1,-33.3[16.7 µM],56.5,0.0,2.0,2.6,·,·
COCC(=O)N1C[C@@H](C)[C@H](OC)CN(C)C(=O)c2ccc(NC(=O)c3cc(C)on3)cc2OC[C@@H]1C,·,-0.4,0.3,9.0,1.7,·,·
CN(C)c1ccc(-c2nnn(Cc3ccccc3Br)n2)cc1,40.5,-1.5,·,6.6,-19.1*,?,·
CN(C)C(=O)CN1c2cccc3cccc(c23)S1(=O)=O,-7.6,-4.1,0.1,-3.2,10.9,·,·
CNC[C@@H]1OCCCC[C@H](C)Oc2ccc(N(C)C)cc2C(=O)N([C@@H](C)CO)C[C@H]1C,-1.2[16.7 µM],·,·,·,·,·,·
COc1ccccc1CC(=O)NCCCc1ccccc1,-6.1,-5.6,-0.1,-11.3,-23.0*,-5.46,?
CC(C)Cc1nnc(NC(=O)c2ccc3c(=O)n4c(nc3c2)CCC4)s1,-0.1,4.7,·,7.6,-21.1*,-10.6,-9.88
SMILES,miR-122 sensor,Cneo AK release,E-sel inducer,DENV2 CPE,Ecoli rRNA inh,AID977621,AID977628
COCCNC(=O)C[C@@H]1C[C@@H]2c3cc(NC(=O)c4cccnc4)ccc3O[C@@H]2[C@@H](CO)O1,-0.9[16.7 µM],-0.8,0.0,-3.4,4.3,·,·
O=C(Nc1ccc(C(F)(F)F)cc1)C1CCN(c2cnccn2)CC1,-5.1,5.8,·,-0.6,-31.0*,-3.79,-2.58
Cc1ccc(S(=O)(=O)Nc2ccc3c(c2)CC(=O)N([C@@H](C)CO)C[C@@H](C)[C@@H](CN(C)S(=O)(=O)c2ccc(Cl)cc2)O3)cc1,-2.9[16.7 µM],0.9,-0.3,-6.6,-3.6,·,·
COc1cc(NC(=O)c2ccc(Cl)cc2)c(OC)cc1NC(=O)CN1CCCCC1,10.8,·,·,8.0,-26.3*,-11.1,-10.1
COc1ccc(OCC(O)CNS(=O)(=O)c2cccc(Cl)c2)cc1 (stereo not drawn),1.7,-3.2,·,-3.7,-21.4*,-3.68,-4.24
Cn1c(=O)c2c(ncn2CC(O)CNc2ccc(F)cc2)n(C)c1=O (stereo not drawn),·,·,5.6,-2.2,-27.3*,-10.4,-5.42
COCC(C)NC(=O)c1nn(Cc2ccccc2)c(=O)c2ccccc12 (stereo not drawn),-3.6,1.1,·,-0.6,-13.0*,-18.1,-2.35
C[C@@H]1CN([C@@H](C)CO)C(=O)c2cccc(NC(=O)CCCCCC(=O)Nc3ccccc3N)c2O[C@@H]1CN(C)S(C)(=O)=O,·,·,·,-13.6,10.1,·,·
O=C(C1CCC1)N1C[C@H]2[C@@H](c3ccccc31)[C@H](CO)N2S(=O)(=O)c1ccccc1,46.9[16.7 µM],-0.4,0.1,13.7,-0.2,·,·
COc1ccc(CCCc2nc3ccccc3[nH]2)cc1,-10.5,·,-0.4,2.4,-21.9*,-5.85,?
CC1(CCc2ccccc2)NC(=O)N(CC(=O)Nc2ccc(S(N)(=O)=O)cc2)C1=O (stereo not drawn),·,·,·,-4.1,7.5,·,·
COCC(=O)Nc1ccc2c(c1)C(=O)N(C)C[C@H](OC)[C@@H](C)CN(Cc1cc(F)ccc1F)[C@H](C)CO2,·,-0.5,-0.2,0.3,-6.8,·,·
O=C(COc1ccccc1Cl)Nc1nc(-c2ccncc2)cs1,-1.7,-1.1,2.1,13.3,-20.4*,-3.8,-12.9
C(=C/c1nccc2c1[nH]c1ccccc12)/c1ccc2c(c1)OCO2,·,-0.9,20.0,-7.7,-37.3*,12.3,-2.17
COc1ccccc1CNC(=O)C[C@H]1C[C@H]2c3cc(NC(=O)Nc4ccccc4F)ccc3O[C@H]2[C@H](CO)O1,4.5[16.7 µM],3.7,0.0,-0.9,1.5,·,·
O=C(CCN1C(=O)/C(=C/c2cccc(Br)c2)SC1=S)NNC(=O)c1cccnc1,1.1,-5.8,·,3.1,10.7,·,·
